Test system: Enterococcus faecalis
Assay: Antibacterial activity against Enterococcus faecalis NCTC 12697 after 16 hrs by microdilution method
Format: functional
Conditions: NCTC 12697, 16 h
Method in brief: (§1)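 Broth microdilution in cation-adjusted Mueller-Hinton broth (20 mg/l Ca2+, 10 mg/L Mg2+), inoculum 5×10^5 CFU/mL. Compounds from DMSO stocks, final DMSO <1%, tested over 0.12–128 µg/ml. Incubated 37 °C and read visually after 16 h. MIC is the lowest concentration with no visible growth, determined at least twice and converted to µmol/L.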
In the case of `Cc1ccc(C(=O)/C=C(\O)C(=O)O)c(C)c1`, the MIC was over 128 mg/L. Molecule `CN(C)c1ccc(C(=O)/C=C(\O)C(=O)O)cc1` has an MIC of over 128 mg/L. `O=C(O)/C(O)=C/C(=O)c1cccc(C(F)(F)F)c1` showed an MIC of over 128 mg/L. `COc1ccccc1C(=O)/C=C(\O)C(=O)O` gave an MIC of over 128 mg/L. With `CC(C)c1cc(C(C)C)c(C(=O)/C=C(\O)C(=O)O)c(C(C)C)c1` the MIC was over 128 mg/L. `O=C(O)/C(O)=C/C(=O)c1ccc(N2CCOCC2)cc1` gave an MIC of over 128 mg/L. With `COc1cc(C)c(C(=O)/C=C(\O)C(=O)O)cc1C` the MIC was over 128 mg/L. `Cc1cc(C)c(C)c(C(=O)/C=C(\O)C(=O)O)c1C` showed an MIC of 516 µM.

Test system: Bacillus subtilis
Assay: Antibacterial activity against Bacillus subtilis NCTC 10400 after 16 hrs by microdilution method
Format: functional
Conditions: NCTC 10400, 16 h
Method in brief: as §1
`Cc1ccc(C(=O)/C=C(\O)C(=O)O)c(C)c1` gave an MIC of over 128 mg/L. Work on `CN(C)c1ccc(C(=O)/C=C(\O)C(=O)O)cc1` yielded an MIC of over 128 mg/L. `O=C(O)/C(O)=C/C(=O)c1cccc(C(F)(F)F)c1` gave an MIC of over 128 mg/L. In the case of `COc1ccccc1C(=O)/C=C(\O)C(=O)O`, the MIC was over 128 mg/L. `CC(C)c1cc(C(C)C)c(C(=O)/C=C(\O)C(=O)O)c(C(C)C)c1` gave an MIC of 25 µM. Work on `O=C(O)/C(O)=C/C(=O)c1ccc(N2CCOCC2)cc1` yielded an MIC of over 128 mg/L. With `COc1cc(C)c(C(=O)/C=C(\O)C(=O)O)cc1C` the MIC was over 128 mg/L. `Cc1cc(C)c(C)c(C(=O)/C=C(\O)C(=O)O)c1C` showed an MIC of over 128 mg/L.

Test system: Staphylococcus aureus
Assay: Antibacterial activity against methicillin-sensitive Staphylococcus aureus NCTC 12981 after 16 hrs by microdilution method
Format: functional
Conditions: NCTC 12981, 16 h
Method in brief: as §1
`Cc1ccc(C(=O)/C=C(\O)C(=O)O)c(C)c1` showed an MIC of over 128 mg/L. `CN(C)c1ccc(C(=O)/C=C(\O)C(=O)O)cc1` showed an MIC of over 128 mg/L. In the case of `O=C(O)/C(O)=C/C(=O)c1cccc(C(F)(F)F)c1`, the MIC was over 128 mg/L. `COc1ccccc1C(=O)/C=C(\O)C(=O)O` gave an MIC of over 128 mg/L. With `CC(C)c1cc(C(C)C)c(C(=O)/C=C(\O)C(=O)O)c(C(C)C)c1` the MIC was 13 µM. `O=C(O)/C(O)=C/C(=O)c1ccc(N2CCOCC2)cc1` gave an MIC of over 128 mg/L. In the case of `COc1cc(C)c(C(=O)/C=C(\O)C(=O)O)cc1C`, the MIC was over 128 mg/L. Work on `Cc1cc(C)c(C)c(C(=O)/C=C(\O)C(=O)O)c1C` yielded an MIC of over 128 mg/L.

Test system: Staphylococcus aureus
Assay: Antibacterial activity against methicillin-resistant Staphylococcus aureus NCTC 13373 after 16 hrs by microdilution method
Format: functional
Conditions: NCTC 13373, 16 h
Method in brief: (§2)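 Broth microdilution in cation-adjusted Mueller-Hinton broth (20 mg/l Ca2+, 10 mg/L Mg2+), inoculum 5×10^5 CFU/mL. Compounds in DMSO, solvent under 1% in well, tested over 0.12-128 µg/ml. […] Each determined at least twice; values converted to µmol/L.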
`Cc1ccc(C(=O)/C=C(\O)C(=O)O)c(C)c1` showed an MIC of over 128 mg/L. `CN(C)c1ccc(C(=O)/C=C(\O)C(=O)O)cc1` gave an MIC of over 128 mg/L. For `O=C(O)/C(O)=C/C(=O)c1cccc(C(F)(F)F)c1`, the MIC was over 128 mg/L. `COc1ccccc1C(=O)/C=C(\O)C(=O)O` showed an MIC of over 128 mg/L. `CC(C)c1cc(C(C)C)c(C(=O)/C=C(\O)C(=O)O)c(C(C)C)c1` showed an MIC of over 128 mg/L. Work on `O=C(O)/C(O)=C/C(=O)c1ccc(N2CCOCC2)cc1` yielded an MIC of over 128 mg/L. In the case of `COc1cc(C)c(C(=O)/C=C(\O)C(=O)O)cc1C`, the MIC was over 128 mg/L. With `Cc1cc(C)c(C)c(C(=O)/C=C(\O)C(=O)O)c1C` the MIC was over 128 mg/L.

Test system: Staphylococcus aureus
Assay: Antibacterial activity against Norfloxacin-resistant Staphylococcus aureus 1199B over-expressing NorA after 16 hrs by microdilution method
Format: functional
Conditions: not given
Method in brief: as §2
`Cc1ccc(C(=O)/C=C(\O)C(=O)O)c(C)c1` gave an MIC of over 128 mg/L. `CN(C)c1ccc(C(=O)/C=C(\O)C(=O)O)cc1` showed an MIC of over 128 mg/L. For `O=C(O)/C(O)=C/C(=O)c1cccc(C(F)(F)F)c1`, the MIC was over 128 mg/L. `COc1ccccc1C(=O)/C=C(\O)C(=O)O` gave an MIC of over 128 mg/L. With `CC(C)c1cc(C(C)C)c(C(=O)/C=C(\O)C(=O)O)c(C(C)C)c1` the MIC was 25 µM. Work on `O=C(O)/C(O)=C/C(=O)c1ccc(N2CCOCC2)cc1` yielded an MIC of over 128 mg/L. In the case of `COc1cc(C)c(C(=O)/C=C(\O)C(=O)O)cc1C`, the MIC was over 128 mg/L. With `Cc1cc(C)c(C)c(C(=O)/C=C(\O)C(=O)O)c1C` the MIC was over 128 mg/L.

Test system: Staphylococcus aureus
Assay: Antibacterial activity against erythromycin-resistant Staphylococcus aureus RN4220 after 16 hrs by microdilution method
Format: functional
Conditions: RN4220, 16 h
Method in brief: as §2
Molecule `Cc1ccc(C(=O)/C=C(\O)C(=O)O)c(C)c1` has an MIC of over 128 mg/L. `CN(C)c1ccc(C(=O)/C=C(\O)C(=O)O)cc1` showed an MIC of over 128 mg/L. With `O=C(O)/C(O)=C/C(=O)c1cccc(C(F)(F)F)c1` the MIC was over 128 mg/L. Work on `COc1ccccc1C(=O)/C=C(\O)C(=O)O` yielded an MIC of over 128 mg/L. Molecule `CC(C)c1cc(C(C)C)c(C(=O)/C=C(\O)C(=O)O)c(C(C)C)c1` has an MIC of 50 µM. In the case of `O=C(O)/C(O)=C/C(=O)c1ccc(N2CCOCC2)cc1`, the MIC was over 128 mg/L. `COc1cc(C)c(C(=O)/C=C(\O)C(=O)O)cc1C` showed an MIC of over 128 mg/L. Work on `Cc1cc(C)c(C)c(C(=O)/C=C(\O)C(=O)O)c1C` yielded an MIC of over 128 mg/L.

Test system: Staphylococcus aureus
Assay: Antibacterial activity against Staphylococcus aureus EMRSA-15 after 16 hrs by microdilution method
Format: functional
Conditions: EMRSA-15, 16 h
Method in brief: as §1
`Cc1ccc(C(=O)/C=C(\O)C(=O)O)c(C)c1` showed an MIC of over 128 mg/L. Work on `CN(C)c1ccc(C(=O)/C=C(\O)C(=O)O)cc1` yielded an MIC of over 128 mg/L. `O=C(O)/C(O)=C/C(=O)c1cccc(C(F)(F)F)c1` showed an MIC of over 128 mg/L. Work on `COc1ccccc1C(=O)/C=C(\O)C(=O)O` yielded an MIC of over 128 mg/L. Molecule `CC(C)c1cc(C(C)C)c(C(=O)/C=C(\O)C(=O)O)c(C(C)C)c1` has an MIC of 25 µM. `O=C(O)/C(O)=C/C(=O)c1ccc(N2CCOCC2)cc1` showed an MIC of over 128 mg/L. `COc1cc(C)c(C(=O)/C=C(\O)C(=O)O)cc1C` showed an MIC of over 128 mg/L. `Cc1cc(C)c(C)c(C(=O)/C=C(\O)C(=O)O)c1C` showed an MIC of over 128 mg/L.

Test system: Staphylococcus aureus
Assay: Antibacterial activity against tetracycline/methicillin-resistant Staphylococcus aureus XU212 after 16 hrs by microdilution method
Format: functional
Conditions: XU212, 16 h
Method in brief: as §2
Molecule `Cc1ccc(C(=O)/C=C(\O)C(=O)O)c(C)c1` has an MIC of over 128 mg/L. Work on `CN(C)c1ccc(C(=O)/C=C(\O)C(=O)O)cc1` yielded an MIC of over 128 mg/L. `O=C(O)/C(O)=C/C(=O)c1cccc(C(F)(F)F)c1` showed an MIC of over 128 mg/L. Work on `COc1ccccc1C(=O)/C=C(\O)C(=O)O` yielded an MIC of over 128 mg/L. With `CC(C)c1cc(C(C)C)c(C(=O)/C=C(\O)C(=O)O)c(C(C)C)c1` the MIC was 50 µM. Molecule `O=C(O)/C(O)=C/C(=O)c1ccc(N2CCOCC2)cc1` has an MIC of over 128 mg/L. For `COc1cc(C)c(C(=O)/C=C(\O)C(=O)O)cc1C`, the MIC was over 128 mg/L. In the case of `Cc1cc(C)c(C)c(C(=O)/C=C(\O)C(=O)O)c1C`, the MIC was over 128 mg/L.

Test system: Escherichia coli
Assay: Antibacterial activity against Escherichia coli NCTC 12241 after 16 hrs by microdilution method
Format: functional
Conditions: NCTC 12241, 16 h
Method in brief: as §1
`Cc1ccc(C(=O)/C=C(\O)C(=O)O)c(C)c1` showed an MIC of over 128 mg/L. `CN(C)c1ccc(C(=O)/C=C(\O)C(=O)O)cc1` gave an MIC of over 128 mg/L. `O=C(O)/C(O)=C/C(=O)c1cccc(C(F)(F)F)c1` showed an MIC of over 128 mg/L. Work on `COc1ccccc1C(=O)/C=C(\O)C(=O)O` yielded an MIC of over 128 mg/L. Molecule `CC(C)c1cc(C(C)C)c(C(=O)/C=C(\O)C(=O)O)c(C(C)C)c1` has an MIC of over 128 mg/L. `O=C(O)/C(O)=C/C(=O)c1ccc(N2CCOCC2)cc1` showed an MIC of over 128 mg/L. Molecule `COc1cc(C)c(C(=O)/C=C(\O)C(=O)O)cc1C` has an MIC of over 128 mg/L. In the case of `Cc1cc(C)c(C)c(C(=O)/C=C(\O)C(=O)O)c1C`, the MIC was over 128 mg/L.

Test system: not listed separately
Assay: Cytotoxicity against human MRC5 cells
Format: cell-based
Conditions: not given
`CC(C)c1cc(C(C)C)c(C(=O)/C=C(\O)C(=O)O)c(C(C)C)c1` gave an IC90 of 90 µM.

From ChEMBL document CHEMBL4138171, “Design, synthesis and biological evaluation of novel aryldiketo acids with enhanced antibacterial activity against multidrug resistant bacterial strains” (Eur J Med Chem, 2018)
